Active and inactive are the calls of the source. The rule behind the calls is not given here.
How the values were obtained:
[1] = Antioxidant activity assessed as hydroxy radical-scavenging activity; format: physicochemical
How it was run: (§1)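 Radical scavenging of each tannin measured against DPPH and hydroxy radicals by literature methods, with BHT and Trolox as reference antioxidants.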

[2] = Antioxidant activity assessed as DPPH radical-scavenging activity incubated for 30 mins by spectrophotometry; format: physicochemical; how it was run: as §1
J774 [3] = assay: Increase in cell viability of mouse J774 cells at 0.01 to 10 uM by MTT assay; format: functional, cell-based
Mus musculus [4] = assay: Anti-inflammatory activity in mouse model of croton oil-induced ear edema assessed as inhibition of ear swelling at 200 mg/kg, sc; format: functional
Liver microsome = assay: Antioxidant activity assessed as inhibition of Fe2+-cysteine-induced lipid peroxidation in rat liver microsomes incubated for 30 mins by thiobarbituric acid based assay; format: functional; settings: 0.5 h
Mus musculus [5] = assay: Anti-inflammatory activity in DBA/1 mouse model of collagen induced arthritis assessed as inhibition of disease progression and development at 20 mg/kg, sc measured on day 57; format: functional; settings: DBA/1, sc, 1368 h
Mus musculus [6] = assay: Anti-inflammatory activity in mouse model of croton oil-induced ear edema assessed as inhibition of ear swelling at 100 mg/kg, sc; format: functional
J774 [7] = assay: Inhibition of TNFalpha production in LPS-induced mouse J774 cells at 0.01 to 10 uM; format: functional, cell-based
Mus musculus [8] = assay: Anti-inflammatory activity in mouse model of carrageenan-induced paw edema assessed as inhibition of paw edema at 50 mg/kg, sc; format: functional
J774 [9] = assay: Inhibition of IL6 production in LPS-induced mouse J774 cells at 0.01 to 10 uM; format: functional, cell-based
Mus musculus [10] = assay: Anti-inflammatory activity in mouse model of croton oil-induced ear edema assessed as inhibition of ear swelling at 50 mg/kg, sc; format: functional
J774 [11] = assay: Inhibition of nitric oxide production in LPS-induced mouse J774 cells at 0.01 to 10 uM incubated for 24 hrs by Griess reaction based assay; format: functional, cell-based

IC50 [1] [µM]	IC50 [2] [µM]	SMILES	Activity (J774 [3])	further results
15.8	2.4	O=C1O[C@@H]2O[C@H](CO)[C@@H](O)[C@H](OC(=O)c3cc(O)c(O)c(O)c3)[C@H]2OC(=O)c2cc(Oc3c(C(=O)O[C@H]4C(O)O[C@@H]5COC(=O)c6cc(O)c(O)c(O)c6-c6c(cc(O)c(O)c6O)C(=O)O[C@H]5[C@@H]4OC(=O)c4cc(O)c(O)c(O)c4)cc(O)c(O)c3O)c(O)c(O)c2Oc2cc1cc(O)c2O (stereo partly drawn)		
36.8	4.73	O=C1O[C@@H]2O[C@@H]3COC(=O)c4cc(O)c(O)c(O)c4-c4c(cc(O)c(O)c4O)C(=O)O[C@H]3[C@H](OC(=O)c3cc(O)c(O)c(O)c3)[C@H]2OC(=O)c2cc(Oc3c(C(=O)O[C@H]4C(O)O[C@H](CO)[C@@H](O)[C@@H]4OC(=O)c4cc(O)c(O)c(O)c4)cc(O)c(O)c3O)c(O)c(O)c2Oc2cc1cc(O)c2O (stereo partly drawn)		
47.6	3.06	O=C(O[C@@H]1O[C@@H]2COC(=O)c3cc(O)c(O)c(O)c3-c3c(cc(O)c(O)c3O)C(=O)O[C@H]2[C@H](OC(=O)c2cc(O)c(O)c(O)c2)[C@H]1OC(=O)c1cc(O)c(O)c(O)c1Oc1cc2c(c(O)c1O)Oc1cc(cc(O)c1O)C(=O)O[C@@H]1O[C@@H]3COC(=O)c4cc(O)c(O)c(O)c4-c4c(cc(O)c(O)c4O)C(=O)O[C@H]3[C@H](OC(=O)c3cc(O)c(O)c(O)c3)[C@H]1OC2=O)c1cc(O)c(O)c(Oc2c(C(=O)O[C@H]3[C@H](OC(=O)c4cc(O)c(O)c(O)c4)O[C@H](CO)[C@@H](O)[C@@H]3OC(=O)c3cc(O)c(O)c(O)c3)cc(O)c(O)c2O)c1	Active	
16.3	4.44	O=C1O[C@@H]2O[C@@H]3COC(=O)c4cc(O)c(O)c(O)c4-c4c(cc(O)c(O)c4O)C(=O)O[C@H]3[C@H](OC(=O)c3cc(O)c(O)c(O)c3)[C@H]2OC(=O)c2cc(Oc3c(C(=O)O[C@H]4[C@H](OC(=O)c5cc(O)c(O)c(O)c5)O[C@H](CO)[C@@H](O)[C@@H]4OC(=O)c4cc(O)c(O)c(O)c4)cc(O)c(O)c3O)c(O)c(O)c2Oc2cc1cc(O)c2O	Active	
42.9	4.43	O=C1O[C@@H]2O[C@@H]3COC(=O)c4cc(O)c(O)c(O)c4-c4c(cc(O)c(O)c4O)C(=O)O[C@H]3[C@H](OC(=O)c3cc(O)c(O)c(O)c3)[C@H]2OC(=O)c2cc(O)c(O)c(O)c2Oc2cc(cc(O)c2O)C(=O)O[C@@H]2O[C@@H]3COC(=O)c4cc(O)c(O)c(O)c4-c4c(cc(O)c(O)c4O)C(=O)O[C@H]3[C@H](OC(=O)c3cc(O)c(O)c(O)c3)[C@H]2OC(=O)c2cc(O)c(O)c(O)c2Oc2cc1cc(O)c2O	Active	
55.1	4.23	O=C(O[C@@H]1O[C@@H]2COC(=O)c3cc(O)c(O)c(O)c3-c3c(cc(O)c(O)c3O)C(=O)O[C@H]2[C@H](OC(=O)c2cc(O)c(O)c(O)c2)[C@H]1OC(=O)c1cc(O)c(O)c(O)c1Oc1cc(C(=O)O[C@@H]2O[C@@H]3COC(=O)c4cc(O)c(O)c(O)c4-c4c(cc(O)c(O)c4O)C(=O)O[C@H]3[C@H](OC(=O)c3cc(O)c(O)c(O)c3)[C@H]2OC(=O)c2cc(O)c(O)c(O)c2Oc2cc3c(c(O)c2O)Oc2cc(cc(O)c2O)C(=O)O[C@@H]2O[C@@H]4COC(=O)c5cc(O)c(O)c(O)c5-c5c(cc(O)c(O)c5O)C(=O)O[C@H]4[C@H](OC(=O)c4cc(O)c(O)c(O)c4)[C@H]2OC3=O)cc(O)c1O)c1cc(O)c(O)c(O)c1	Active	
> 100	> 100	COc1cc(C(=O)O[C@@H]2[C@@H](OC(=O)c3cc(OC)c(OC)c(OC)c3Oc3cc4c(c(OC)c3OC)Oc3cc(cc(OC)c3OC)C(=O)O[C@@H]3O[C@@H]5COC(=O)c6cc(OC)c(OC)c(OC)c6-c6c(cc(OC)c(OC)c6OC)C(=O)O[C@H]5[C@H](OC(=O)c5cc(OC)c(OC)c(OC)c5)[C@H]3OC4=O)[C@H](OC)O[C@@H]3COC(=O)c4cc(OC)c(OC)c(OC)c4-c4c(cc(OC)c(OC)c4OC)C(=O)O[C@@H]23)cc(OC)c1OC		inhibition in vivo at 200 mg/kg (Mus musculus [4]): -0.7%
> 100	> 100	COc1cc(C(=O)O[C@@H]2[C@H]3OC(=O)c4cc(Oc5c(C(=O)O[C@H]6[C@@H](OC)O[C@@H]7COC(=O)c8cc(OC)c(OC)c(OC)c8-c8c(cc(OC)c(OC)c8OC)C(=O)O[C@H]7[C@@H]6OC(=O)c6cc(OC)c(OC)c(OC)c6)cc(OC)c(OC)c5OC)c(OC)c(OC)c4Oc4cc(cc(OC)c4OC)C(=O)O[C@@H]3O[C@@H]3COC(=O)c4cc(OC)c(OC)c(OC)c4-c4c(cc(OC)c(OC)c4OC)C(=O)O[C@@H]23)cc(OC)c1OC		inhibition in vivo at 200 mg/kg (Mus musculus [4]): 2.1%
22.6	7.08	Cc1cc(C(C)(C)C)c(O)c(C(C)(C)C)c1 [BUTYLATED HYDROXYTOLUENE]		
38.5	4.61	O=C(O[C@@H]1O[C@@H]2COC(=O)c3cc(O)c(O)c(O)c3-c3c(cc(O)c(O)c3O)C(=O)O[C@H]2[C@H](OC(=O)c2cc(O)c(O)c(O)c2)[C@H]1OC(=O)c1cc(O)c(O)c(O)c1-c1c(C(=O)O[C@@H]2O[C@@H]3COC(=O)c4cc(O)c(O)c(O)c4-c4c(cc(O)c(O)c4O)C(=O)O[C@H]3[C@H](OC(=O)c3cc(O)c(O)c(O)c3)[C@H]2OC(=O)c2cc(O)c(O)c(O)c2)cc(O)c(O)c1O)c1cc(O)c(O)c(O)c1 [HIRTELLIN A]	Active	IC50 (Liver microsome): 15.6 µM
39.7	4.1	O=C(O[C@@H]1O[C@@H]2COC(=O)c3cc(O)c(O)c(O)c3-c3c(cc(O)c(O)c3O)C(=O)O[C@H]2[C@H](OC(=O)c2cc(O)c(O)c(O)c2)[C@H]1OC(=O)c1cc(O)c(O)c(O)c1Oc1cc2c(c(O)c1O)Oc1cc(cc(O)c1O)C(=O)O[C@@H]1O[C@@H]3COC(=O)c4cc(O)c(O)c(O)c4-c4c(cc(O)c(O)c4O)C(=O)O[C@H]3[C@H](OC(=O)c3cc(O)c(O)c(O)c3)[C@H]1OC2=O)c1cc(O)c(O)c(O)c1 [HIRTELLIN B]	Active	IC50 (Liver microsome): 48.8 µM
32.5	4.67	O=C(O[C@@H]1O[C@@H]2COC(=O)c3cc(O)c(O)c(O)c3-c3c(cc(O)c(O)c3O)C(=O)O[C@H]2[C@H](OC(=O)c2cc(O)c(O)c(O)c2)[C@H]1OC(=O)c1cc(O)c(O)c(O)c1Oc1cc2c(c(O)c1O)Oc1cc(cc(O)c1O)C(=O)O[C@@H]1O[C@H](CO)[C@@H](O)[C@H](OC(=O)c3cc(O)c(O)c(O)c3)[C@H]1OC2=O)c1cc(O)c(O)c(O)c1 [NILOTININ D8]	Active	
38	3.16	O=C1O[C@@H]2O[C@@H]3COC(=O)c4cc(O)c(O)c(O)c4-c4c(cc(O)c(O)c4O)C(=O)O[C@H]3[C@H](OC(=O)c3cc(O)c(O)c(O)c3)[C@H]2OC(=O)c2cc(Oc3c(C(=O)O)cc(O)c(O)c3O)c(O)c(O)c2Oc2cc1cc(O)c2O [NILOTININ M4]		
41.5	3.57	O=C1O[C@@H]2O[C@@H]3COC(=O)c4cc(O)c(O)c(O)c4-c4c(cc(O)c(O)c4O)C(=O)O[C@H]3[C@H](OC(=O)c3cc(O)c(O)c(O)c3)[C@H]2OC(=O)c2cc(Oc3c(C(=O)O[C@@H]4[C@@H](OC(=O)c5cc(O)c(O)c(O)c5)[C@@H]5OC(=O)c6cc(O)c(O)c(O)c6-c6c(cc(O)c(O)c6O)C(=O)OC[C@H]5O[C@H]4O)cc(O)c(O)c3O)c(O)c(O)c2Oc2cc1cc(O)c2O [TAMARIXININ A]	Active	inhibition in vivo at 20 mg/kg (Mus musculus [5]): 46%; inhibition in vivo at 100 mg/kg (Mus musculus [6]): 39%; inhibition (J774 [7]): inactive; inhibition in vivo at 50 mg/kg (Mus musculus [8]): 25%; inhibition (J774 [9]): inactive; inhibition in vivo at 200 mg/kg (Mus musculus [4]): 69.8%; inhibition in vivo at 50 mg/kg (Mus musculus [10]): 34.4%; inhibition (J774 [11]): inactive; IC50 (Liver microsome): 18.4 µM
76.7	8	Cc1c(C)c2c(c(C)c1O)CCC(C)(C(=O)O)O2 (stereo not drawn) [TROLOX]		

SMILES	IC50 [1] [µM]	IC50 [2] [µM]	Activity (J774 [3])	further results
O=C(O)c1cc(O)c(O)c(O)c1 [GALLIC ACID]	15.7	7.23		
